# High-throughput results as filed in PubChem BioAssay.
# DYRK1A inh – rat Dyrk1A kinase inhibitors, primary screen, biochemical, single point, plate reader. actives 0.43% (n = 310,000). Dual specificity tyrosine-phosphorylation-regulated kinase 1A (Rattus norvegicus), Q63470. ADP-Glo luminescence, NFATc1 peptide. AID 504441, 2011. inhibition, % at 12.5 µM; in the data active = inhibition above about 50%;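 note: plate controls were vehicle with enzyme for no effect and no enzyme for full effect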
# AI-2 QS modul – Vibrio harveyi AI-2 quorum sensing modulators, primary screen, JMH597 strain, luminescence/OD600 ratio; Vibrio harveyi JMH597 AI-2 luminescence/OD600 ratio, 9 h; hits give low values; strain lacks LuxN and CqsS sensors; 0 = neutral-control median; actives 0.4% (n = 300,000); AID 2094, 2009; activity change, % at 7.5 µM; in the data active = activity change below about -75%, passing the limit was not always enough; inconclusive = no clear call, values can overlap the other calls;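 note: luminescence divided by OD600 gain over 9 h not by final OD600 alone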
# GSK3B inh – human GSK3beta kinase inhibitors, primary screen, biochemical, cell-free homogeneous, HTS | Glycogen synthase kinase-3 beta (Homo sapiens), P49841 | GST-GSK3beta kinase, ADP-Glo luminescence, 60 min; hits give low values | activity score (negative = inhibition), % at 10 µM | actives 0.038% (n = 300,000) | AID 2097, 2009;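 active = more than half of replicate wells score below -50%, meaning over 50% inhibition versus plate controls; inconclusive = some replicates but at most half score below -50%; inactive = no replicate scores below -50%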;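 note: 0% = median DMSO wells and -100% = median GW8510 positive control wells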
# Target sequence (P49841 whole entry, looked up): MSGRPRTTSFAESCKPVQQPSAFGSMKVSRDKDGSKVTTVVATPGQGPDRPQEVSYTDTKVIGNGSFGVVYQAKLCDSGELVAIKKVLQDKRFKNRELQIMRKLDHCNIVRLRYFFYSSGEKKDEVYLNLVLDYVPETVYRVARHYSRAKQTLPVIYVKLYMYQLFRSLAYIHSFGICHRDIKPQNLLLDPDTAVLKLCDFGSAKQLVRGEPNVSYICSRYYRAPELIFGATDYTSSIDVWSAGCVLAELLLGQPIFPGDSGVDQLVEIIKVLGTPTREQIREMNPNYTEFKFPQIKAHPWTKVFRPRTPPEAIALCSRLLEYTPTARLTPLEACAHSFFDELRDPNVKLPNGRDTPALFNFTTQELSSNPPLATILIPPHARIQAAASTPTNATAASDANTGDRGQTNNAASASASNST
#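 Test system – GST-tagged human GSK3beta kinase, cell-free · Incubation – 60 min enzyme reaction, room temperature · Signal – ADP-Glo luminescence · Also added – peptide substrate and ATP at 25 µM · Controls – DMSO neutral wells and GW8510 at 20 µM as positive · Buffer or medium – Tris/MgCl2 kinase buffer · Measure – Luminescence-derived activity versus plate DMSO and GW8510 wells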
# STK33 kinase inh – inhibitors of purified STK33 kinase, primary screen, biochemical, ADP-Glo luminescence, homogeneous, cell-free; Serine/threonine-protein kinase 33 (Homo sapiens), Q9BYT3; MBP phosphorylation; inhibition, % at 10 µM; actives 0.073% (n = 320,000); AID 2661, 2010;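 active = inhibition at or above 25%, using the most active replicate where run in duplicate; inactive = inhibition below 25%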
# Rce1 inhib – yeast Rce1p protease inhibitors, primary screen, biochemical, fluorescence, cell-free homogeneous; yeast membranes, quenched prenylated peptide cleavage fluorescence; AID 2563, 2010; actives 0.27% (n = 290,000); calls only; CAAX prenyl protease 2 (Saccharomyces cerevisiae (strain ATCC 204508 / S288c)), Q03530;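 active = fall in fluorescence gain of 50% or more versus controls, with final raw signal at or below 3038400; inconclusive = same 50% fall but final raw signal above 3038400; inactive = fall in fluorescence gain under 50%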;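 note: plate controls were neutral control wells for no effect and wells lacking membranes for full effect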
# GSK3A inh – blockers of GSK3A enzyme activity – biochemical, luminescence, cell-free homogeneous, HTS, primary screen; Glycogen synthase kinase-3 alpha (Homo sapiens), P49840; GSK-3 alpha kinase, ADP-Glo luminescence, 60 min; inhibition, % at 10 µM; actives 0.1% (n = 320,000); AID 2650, 2010;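 active = more than half of replicates show inhibition above 20%; inconclusive = some but at most half of replicates above 20% inhibition; inactive = no replicate shows inhibition above 20%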;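 note: GST-tagged GSK-3 alpha with peptide substrate and 25 µM ATP; 0% = DMSO neutral wells and 100% = GW8510 positive control wells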
# The depositor's hits bear a star; i = inactive; ? = inconclusive; nt = no result given; + = active, no number. Hits are enriched below; roughly 0.99% of the tested compounds scored in any of these assays.
SMILES,DYRK1A inh,AI-2 QS modul,GSK3B inh,STK33 kinase inh,Rce1 inhib,GSK3A inh
O=C(NCc1cccnc1)c1cccc(S(=O)(=O)Nc2cccc(Cl)c2)c1,-3,nt,nt,-2,nt,0
COc1ccc(-c2cc3nc(C)c(CCC(=O)N4CCN(c5ccccn5)CC4)c(C)n3n2)c(OC)c1,7,18,1,1,+,-2
CCN(CC)c1nc(N)c2c(N)nc(OC)cc2c1C#N,11,15,0,6,+,9
O=c1c2ccccc2oc2ccc(NCCCN3CCOCC3)cc12,5,15,2,50*,i,3
COc1ccc(-c2nnn(-c3cc(Cl)cc(Cl)c3)c2N)cc1,nt,18,-3,-3,i,1
O=C(O)Cn1cc(/C=N/Nc2ccc([N+](=O)[O-])cn2)c2ccccc21,18,6,-41,10,i,63*
O=C(Nc1nc(-c2ccccn2)cs1)c1ccc(Br)s1,4,-95*,1,0,i,-3
O=C(Nc1nnc(-c2ccco2)o1)c1cccc(Cl)c1,nt,-134*,2,0,i,-5
COc1ccc(CC(=O)Nc2cc(C)ccc2O)cc1OC,nt,-78*,0,1,i,0
CCOc1ccccc1NS(=O)(=O)c1c(C)[nH]c(C)c1C(=O)N1CCCCC1,3,-2,-1,5,i,-2
Cc1[nH]nc2c1C(c1ccc(O)cc1)C1=C(CC(C)(C)CC1=O)N2 (stereo not drawn),11,0,-74*,0,i,86*
CCc1cc(=O)oc2cc(OCC(=O)N3CCC(C(=O)O)CC3)ccc12,1,14,2,-1,+,1
COC(=O)c1ccc(-c2ccc(CNCC(O)c3ccccc3)o2)cc1 (stereo not drawn),nt,27,-1,-1,+,-1
Cc1cccc(OCC(=O)O/N=C(\N)c2ccccn2)c1C,4,-93*,3,-2,i,-5
CCCCOC(=O)Nc1nc(C)c(C(=O)OCC)s1,3,15,-8,0,+,-1
Cc1cc(C)c(C(=O)C(C)OC(=O)c2ccc(Cl)nc2)cc1C (stereo not drawn),-1,20,5,-1,i,-3
CN1CCN(C=NC2=NN(c3cccc(C(F)(F)F)c3)CC2)CC1,-1,16,0,30*,i,0
CC(=O)NC(c1ccccc1)c1cc([N+](=O)[O-])c2cccnc2c1O (stereo not drawn),nt,-90*,1,-5,i,-5
CC1CCCC(NC(=O)CN2CCN(S(=O)(=O)c3cccs3)CC2)C1C (stereo not drawn),-3,nt,nt,1,nt,0
COc1ccc(Cc2nc3ccc(C(=O)N4CCCC4)cc3o2)cc1,13,-1,-8,0,+,-1
O=C(NNC(=S)NC(=O)c1ccc(F)cc1)c1cccnc1,-1,23,0,-2,i,2
Cc1ccc(S(=O)(=O)N2CCOC2CNC(=O)C(=O)NCCCN2CCOCC2)cc1 (stereo not drawn),2,-3,3,0,i,2
CCn1cc(/C=C(\NC(=O)c2ccccc2F)C(=O)N2CCCC2)c2ccccc21,7,-2,1,-2,+,-2
Cc1nn(CC(=O)NCCCN2CCCC2)c(=O)c2nn(-c3ccccc3)c(C)c12,2,20,3,0,i,-16
Cc1cc(CN2CCN(CC(=O)Nc3cc(Cl)ccc3-n3cncn3)CC2)no1,3,nt,nt,nt,nt,nt
SMILES,DYRK1A inh,AI-2 QS modul,GSK3B inh,STK33 kinase inh,Rce1 inhib,GSK3A inh
Cc1ccccc1CNC(=O)c1cc2ccccc2o1,6,-41,2,-1,i,1
O=c1[nH]cccc1-c1nc2ccccc2n1Cc1cccc(Cl)c1,-4,16,2,-5,+,-5
NC(=NCc1ccc2c(c1)OCO2)NC(=O)c1ccccc1,-1,-77*,0,nt,i,nt
COc1ccc(CCC(=O)Nc2cccc(Cl)c2)cc1,5,-83*,-1,-1,i,0
C[n+]1c2n(c3ccccc31)N=C(c1cc(C(C)(C)C)c(O)c(C(C)(C)C)c1)CS2,-6,13,2,2,+,5
CCOc1ccc(NC(=O)CCSc2ccc(C)cc2)cc1,-1,12,3,-1,+,-2
O=c1[nH]c(=O)n(C2OC(CO)C(O)C2O)cc1F (stereo not drawn),0,nt,nt,nt,nt,nt
Cc1cccc(/C(N)=N/OC(=O)CCCc2ccccc2)c1,-10,-7,1,0,i,0
COc1ccc(C(=O)COC(=O)c2cnc(C)cn2)cc1OC,5,nt,nt,nt,nt,nt
CCOc1ccc(S(=O)(=O)N2CCC(C(=O)OC(C)C(=O)N3CCOCC3)CC2)cc1 (stereo not drawn),-2,17,2,-1,i,-3
Cc1ccc(-c2cc(C)nc3ncnn23)cc1,-7,26,1,-4,i,3
O=S(=O)(Nc1ccc(-n2cnnn2)cc1)c1cccc(Cl)c1,9,nt,nt,nt,nt,nt
O=C(CN1C(=O)c2ccccc2S1(=O)=O)NCc1cccs1,10,-9,2,1,i,1
O=C(NNC(=S)NC(=O)c1cccnc1)c1ccc(F)cc1,-6,-84*,-2,-1,i,-3
c1ccc(CSc2nnc(-c3c[nH]c4ccccc34)o2)cc1,6,-82*,1,0,i,-1
COc1ccc(-c2csc(NC(=O)c3ccccc3NS(=O)(=O)c3ccc(F)c(F)c3)n2)cc1,57*,41,4,-1,i,-5
COC(=O)c1cc2c(n1S(=O)(=O)c1ccc(C)cc1)C(=O)C(=O)c1[nH]cc(C(=O)OCc3ccccc3)c1-2,4,nt,nt,nt,nt,nt
Cc1ccc(NC(=O)CCSc2ccccc2)c(C)c1,-3,13,-7,0,i,-3
Oc1cccc(C(Nc2nccs2)c2ccc3cccnc3c2O)c1 (stereo not drawn),5,-85*,0,-2,i,1
Cc1ccc(OCCn2c(=O)cnc3ccccc32)cc1,-6,14,-7,1,i,-1
